Laboratory results taken from ChEMBL document CHEMBL5058577, “EUbOPEN Chemogenomics Library 2 (Multiplex)” (2022).

Tested on: U2OS
Test: Multiplex assay against U2OS
Type: toxicity, cell-based
Conditions: human
Procedure, shortened: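 Phenotypes for tubulin, mitochondrial mass and membrane permeability are expressed as per cents of healthy-nucleus cells. Cells were stained live at seeding with Hoechst33342, BioTracker Green Microtubule Cytoskeleton Dye, MitoTracker Red and Annexin V Alexa Fluor 680, then imaged after compound addition on a CQ1 microscope at 37°C and 5% CO2. Machine-learning gating in CellPathfinder separated Hoechst high-intensity objects from normal cells, divided normal cells by nuclear state (healthy, pyknosed, fragmented) and divided pyknosed cells into mitotic or apoptotic.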

[1] = 12 h, 1 µM, compound concentration 1 uM, replicate 1
[2] = 12 h, 1 µM, compound concentration 1 uM, replicate 2
[3] = 12 h, 10 µM, compound concentration 10 uM, replicate 1
[4] = 12 h, 10 µM, compound concentration 10 uM, replicate 2
[5] = 24 h, 1 µM, compound concentration 1 uM, replicate 1
[6] = 24 h, 1 µM, compound concentration 1 uM, replicate 2
[7] = 24 h, 10 µM, compound concentration 10 uM, replicate 1
[8] = 24 h, 10 µM, compound concentration 10 uM, replicate 2
[9] = 48 h, 1 µM, compound concentration 1 uM, replicate 1
[10] = 48 h, 1 µM, compound concentration 1 uM, replicate 2
[11] = 48 h, 10 µM, compound concentration 10 uM, replicate 1
[12] = 48 h, 10 µM, compound concentration 10 uM, replicate 2

CC(/C=C1\SC(=S)N(CCCC(=O)Nc2ccc(C(=O)O)c(O)c2)C1=O)=C\c1ccccc1
Population Apoptotic (%) [1]: 94%
Population Fragmented Nuclei (%) [1]: 26%
Population Healthy Nuclei (%) [1]: 64%
Population Hoechst High Intensity Objects (%) [1]: 3%
Population Membrane Permeable-Phenotype (%) [1]: 4%
Population Mitochondria Different-Phenotype (%) [1]: 1%
Population Mitotic Cells (%) [1]: 5%
Population Normal (%) [1]: 96%
Population Pyknosed Nuclei (%) [1]: 8%
Population Tubulin-Different-Phenotype (%) [1]: 3%
Total Cell Count [1]: 205
Population Apoptotic (%) [2]: 100%
Population Fragmented Nuclei (%) [2]: 12%
Population Healthy Nuclei (%) [2]: 80%
Population Hoechst High Intensity Objects (%) [2]: 4%
Population Membrane Permeable-Phenotype (%) [2]: 3%
Population Mitochondria Different-Phenotype (%) [2]: 2%
Population Mitotic Cells (%) [2]: 0%
Population Normal (%) [2]: 95%
Population Pyknosed Nuclei (%) [2]: 7%
Population Tubulin-Different-Phenotype (%) [2]: 0%
Total Cell Count [2]: 133
Population Apoptotic (%) [3]: 91%
Population Fragmented Nuclei (%) [3]: 28%
Population Healthy Nuclei (%) [3]: 61%
Population Hoechst High Intensity Objects (%) [3]: 3%
Population Membrane Permeable-Phenotype (%) [3]: 12%
Population Mitochondria Different-Phenotype (%) [3]: 2%
Population Mitotic Cells (%) [3]: 8%
Population Normal (%) [3]: 96%
Population Pyknosed Nuclei (%) [3]: 9%
Population Tubulin-Different-Phenotype (%) [3]: 4%
Total Cell Count [3]: 241
Population Apoptotic (%) [4]: 72%
Population Fragmented Nuclei (%) [4]: 16%
Population Healthy Nuclei (%) [4]: 72%
Population Hoechst High Intensity Objects (%) [4]: 0%
Population Membrane Permeable-Phenotype (%) [4]: 4%
Population Mitochondria Different-Phenotype (%) [4]: 1%
Population Mitotic Cells (%) [4]: 27%
Population Normal (%) [4]: 100%
Population Pyknosed Nuclei (%) [4]: 10%
Population Tubulin-Different-Phenotype (%) [4]: 5%
Total Cell Count [4]: 101
Population Apoptotic (%) [5]: 83%
Population Fragmented Nuclei (%) [5]: 25%
Population Healthy Nuclei (%) [5]: 64%
Population Hoechst High Intensity Objects (%) [5]: 3%
Population Membrane Permeable-Phenotype (%) [5]: 4%
Population Mitochondria Different-Phenotype (%) [5]: 1%
Population Mitotic Cells (%) [5]: 16%
Population Normal (%) [5]: 96%
Population Pyknosed Nuclei (%) [5]: 10%
Population Tubulin-Different-Phenotype (%) [5]: 1%
Total Cell Count [5]: 247
Population Apoptotic (%) [6]: 94%
Population Fragmented Nuclei (%) [6]: 9%
Population Healthy Nuclei (%) [6]: 79%
Population Hoechst High Intensity Objects (%) [6]: 1%
Population Membrane Permeable-Phenotype (%) [6]: 10%
Population Mitotic Cells (%) [6]: 5%
Population Normal (%) [6]: 98%
Total Cell Count [6]: 177
Population Apoptotic (%) [7]: 88%
Population Fragmented Nuclei (%) [7]: 26%
Population Healthy Nuclei (%) [7]: 64%
Population Hoechst High Intensity Objects (%) [7]: 2%
Population Membrane Permeable-Phenotype (%) [7]: 7%
Population Mitochondria Different-Phenotype (%) [7]: 3%
Population Mitotic Cells (%) [7]: 11%
Population Normal (%) [7]: 97%
Population Pyknosed Nuclei (%) [7]: 8%
Population Tubulin-Different-Phenotype (%) [7]: 3%
Total Cell Count [7]: 298
Population Apoptotic (%) [8]: 53%
Population Fragmented Nuclei (%) [8]: 16%
Population Healthy Nuclei (%) [8]: 72%
Population Hoechst High Intensity Objects (%) [8]: 0%
Population Mitochondria Different-Phenotype (%) [8]: 6%
Population Mitotic Cells (%) [8]: 46%
Population Normal (%) [8]: 100%
Population Pyknosed Nuclei (%) [8]: 11%
Population Tubulin-Different-Phenotype (%) [8]: 6%
Total Cell Count [8]: 111
Population Apoptotic (%) [9]: 93%
Population Fragmented Nuclei (%) [9]: 16%
Population Healthy Nuclei (%) [9]: 74%
Population Hoechst High Intensity Objects (%) [9]: 2%
Population Membrane Permeable-Phenotype (%) [9]: 5%
Population Mitochondria Different-Phenotype (%) [9]: 1%
Population Mitotic Cells (%) [9]: 6%
Population Normal (%) [9]: 97%
Population Pyknosed Nuclei (%) [9]: 8%
Population Tubulin-Different-Phenotype (%) [9]: 1%
Total Cell Count [9]: 368
Population Apoptotic (%) [10]: 78%
Population Fragmented Nuclei (%) [10]: 11%
Population Healthy Nuclei (%) [10]: 79%
Population Hoechst High Intensity Objects (%) [10]: 3%
Population Membrane Permeable-Phenotype (%) [10]: 4%
Population Mitochondria Different-Phenotype (%) [10]: 3%
Population Mitotic Cells (%) [10]: 21%
Population Normal (%) [10]: 96%
Population Pyknosed Nuclei (%) [10]: 9%
Population Tubulin-Different-Phenotype (%) [10]: 2%
Total Cell Count [10]: 253
Population Apoptotic (%) [11]: 97%
Population Fragmented Nuclei (%) [11]: 19%
Population Healthy Nuclei (%) [11]: 68%
Population Hoechst High Intensity Objects (%) [11]: 2%
Population Membrane Permeable-Phenotype (%) [11]: 6%
Population Mitochondria Different-Phenotype (%) [11]: 2%
Population Mitotic Cells (%) [11]: 2%
Population Normal (%) [11]: 97%
Population Pyknosed Nuclei (%) [11]: 12%
Population Tubulin-Different-Phenotype (%) [11]: 4%
Total Cell Count [11]: 396
Population Apoptotic (%) [12]: 82%
Population Fragmented Nuclei (%) [12]: 16%
Population Healthy Nuclei (%) [12]: 73%
Population Hoechst High Intensity Objects (%) [12]: 1%
Population Membrane Permeable-Phenotype (%) [12]: 4%
Population Mitochondria Different-Phenotype (%) [12]: 1%
Population Mitotic Cells (%) [12]: 17%
Population Normal (%) [12]: 98%
Population Pyknosed Nuclei (%) [12]: 10%
Population Tubulin-Different-Phenotype (%) [12]: 0%
Total Cell Count [12]: 170
